This is an account of results in ChEMBL document CHEMBL1153124, “5-Lipoxygenase-activating protein inhibitors. Part 2: 3-{5-((S)-1-Acetyl-2,3-dihydro-1H-indol-2-ylmethoxy)-3-tert-butylsulfanyl-1-[4-(5-methoxy-pyrimidin-2-yl)-benzyl]-1H-indol-2-yl}-2,2-dimethyl-propionic acid (AM679)--a potent FLAP inhibitor” (Bioorg Med Chem Lett, 2010).

One series concerns Blood. The experiment in a line: Inhibition of LTB4 production in calcium ionophore treated A23187 human whole blood after 15 mins. Conditions: 0.25 h. It counts as functional, tissue-based.
A short description of series [1]: Inhibition of LTB4 production in calcium ionophore A23187 treated human leukocytes. It is filed as functional, cell-based. Conditions: Leukocyte. In outline:
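Human leukocytes challenged with calcium ionophore; LTB4 produced by the cells was measured. IC50 is the average of n ≥ 3.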

Series [2] deals with T1, Arachidonate 5-lipoxygenase-activating protein (Homo sapiens, UniProt P20292).
T1 sequence (P20292 whole entry): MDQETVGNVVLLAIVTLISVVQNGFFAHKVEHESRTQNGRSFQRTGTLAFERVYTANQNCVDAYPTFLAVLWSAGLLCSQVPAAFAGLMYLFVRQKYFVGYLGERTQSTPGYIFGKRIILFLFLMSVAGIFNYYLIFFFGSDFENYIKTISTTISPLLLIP
The experiment in a line: Binding affinity to FLAP in human PMN derived membrane. It is filed as cell membranes. In outline:
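FLAP binding measured in membranes derived from human polymorphonuclear leukocytes (PMN). IC50 values are the average of n ≥ 3.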

The target in a further series is CYP2C9 (Homo sapiens, UniProt P11712). Kind of series: Inhibition of CYP2C9 at 10 uM. It counts as ADME.
The next series addresses CYP3A4 (Homo sapiens, UniProt P08684). Kind of series: Inhibition of CYP3A4 at 10 uM. It counts as ADME.

Sequence of CYP3A4 (P08684 whole entry): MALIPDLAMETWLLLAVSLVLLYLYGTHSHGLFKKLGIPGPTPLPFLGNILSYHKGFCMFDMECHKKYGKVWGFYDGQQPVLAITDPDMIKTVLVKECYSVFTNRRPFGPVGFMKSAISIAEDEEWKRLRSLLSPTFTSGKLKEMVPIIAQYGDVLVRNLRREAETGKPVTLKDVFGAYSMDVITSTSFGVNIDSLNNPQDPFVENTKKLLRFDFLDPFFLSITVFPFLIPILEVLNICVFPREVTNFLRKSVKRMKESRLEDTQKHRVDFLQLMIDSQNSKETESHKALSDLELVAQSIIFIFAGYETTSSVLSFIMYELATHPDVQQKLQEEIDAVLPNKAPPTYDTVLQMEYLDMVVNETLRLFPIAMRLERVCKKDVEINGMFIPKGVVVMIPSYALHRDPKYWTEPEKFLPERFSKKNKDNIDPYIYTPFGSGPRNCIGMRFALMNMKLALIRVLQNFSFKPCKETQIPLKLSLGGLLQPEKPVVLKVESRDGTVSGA
Sequence of CYP2C9 (P11712 whole entry): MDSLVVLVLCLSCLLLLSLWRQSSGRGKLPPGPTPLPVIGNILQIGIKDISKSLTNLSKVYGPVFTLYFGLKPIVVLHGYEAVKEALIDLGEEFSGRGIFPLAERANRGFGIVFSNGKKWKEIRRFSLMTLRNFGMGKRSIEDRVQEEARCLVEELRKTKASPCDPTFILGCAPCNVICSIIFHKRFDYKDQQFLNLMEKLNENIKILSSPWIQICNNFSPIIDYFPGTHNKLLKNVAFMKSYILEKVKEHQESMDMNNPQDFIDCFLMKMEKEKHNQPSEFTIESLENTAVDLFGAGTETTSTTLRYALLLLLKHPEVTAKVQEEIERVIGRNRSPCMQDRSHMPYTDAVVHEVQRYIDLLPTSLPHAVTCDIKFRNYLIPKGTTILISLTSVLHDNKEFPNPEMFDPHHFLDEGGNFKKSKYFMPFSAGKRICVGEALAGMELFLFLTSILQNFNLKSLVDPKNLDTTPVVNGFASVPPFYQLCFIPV

Consider `COc1ccc(-c2ccc(Cn3c(CC(C)(C)C(=O)O)c(SC(C)(C)C)c4cc(OC[C@@H]5Cc6ccccc6N5C(C)=O)ccc43)cc2)nc1`, for which the figures for the half-maximal inhibitory concentration (IC50) (in the series on Blood; in series [1]; in series [2]) were 0.373 µM, 0.0005 µM and 0.0038 µM, respectively.
The corresponding values for `CC(C)(C)OC(=O)N1c2ccccc2C[C@@H]1COc1ccc2c(c1)c(SC(C)(C)C)c(CC(C)(C)C(=O)O)n2Cc1ccc(Cl)cc1` are 12.3 µM, 0.102 µM and > 10 µM.
For `CC(C)(C)Sc1c(CC(C)(C)C(=O)O)n(Cc2ccc(Cl)cc2)c2ccc(OC[C@@H]3CCCN3S(C)(=O)=O)cc12` the same measures were 4.3 µM, 0.03 µM and 0.441 µM.
Take `COc1ccc(-c2ccc(Cn3c(CC(C)(C)C(=O)O)c(SC(C)(C)C)c4cc(OC[C@@H]5Cc6ccccc6N5C(C)=O)ccc43)cc2)nn1`: the IC50 in the series on Blood is 1.11 µM; in series [1], 0.0126 µM; in series [2] it was 0.0032 µM.
Take `CC(C)(C)Sc1c(CC(C)(C)C(=O)O)n(Cc2ccc(Cl)cc2)c2ccc(OCC(=O)c3ccc(F)cc3)cc12`: the IC50 with Blood is 11.8 µM; in series [1], 0.769 µM; in series [2], 0.013 µM.
As to `CC(=O)N1c2ccccc2C[C@H]1COc1ccc2c(c1)c(S(=O)(=O)C(C)(C)C)c(CC(C)(C)C(=O)O)n2Cc1ccc(Cl)cc1`, the 50% inhibitory concentration (IC50) with Blood turned out to be 1.74 µM; in series [1] it was 0.019 µM; in series [2] it was 0.0045 µM.
The corresponding values for `CC(C)(C)Sc1c(CC(C)(C)C(=O)O)n(Cc2ccc(Cl)cc2)c2ccc(OCC(O)c3ccc(F)cc3)cc12` (centres undefined) are 0.469 µM, 0.007 µM and 0.019 µM.
The corresponding values for `CC(C)(C)Sc1c(CC(C)(C)C(=O)O)n(Cc2ccc(Cl)cc2)c2ccc(OC[C@@H]3CCCN3C(=O)C3CC3)cc12` are 0.885 µM, 0.008 µM and 0.05 µM.
For `CC(C)(C)Sc1c(CC(C)(C)C(=O)O)n(Cc2ccc(Cl)cc2)c2ccc(OC[C@@H]3Cc4ccccc4N3)cc12` the same measures were 1.43 µM, 0.0041 µM and 0.085 µM.
As to `CC(=O)N[C@H](COc1ccc2c(c1)c(SC(C)(C)C)c(CC(C)(C)C(=O)O)n2Cc1ccc(Cl)cc1)c1ccccc1`, the results for the concentration for half-maximal inhibition (IC50) (in the series on Blood; in series [1]; in series [2]) were 23.1 µM, 0.072 µM and 0.581 µM, respectively.
`CC(C)(C)Sc1c(CC(C)(C)C(=O)O)n(Cc2ccc(Cl)cc2)c2ccc(OC[C@@H]3CCC(=O)N3)cc12`: the IC50 in the series on Blood stood at 9.02 µM; in series [1], 0.108 µM; in series [2], 0.616 µM.
Turning to `CC(=O)N1c2ccccc2C[C@H]1COc1ccc2c(c1)cc(CC(C)(C)C(=O)O)n2Cc1ccc(Cl)cc1`, the IC50 in the series on Blood came out at 31.5 µM; in series [1], 0.0129 µM; in series [2], 0.218 µM.
Take `CC(C)C(=O)N1CCC[C@H]1COc1ccc2c(c1)c(SC(C)(C)C)c(CC(C)(C)C(=O)O)n2Cc1ccc(Cl)cc1`: the concentration for half-maximal inhibition (IC50) turned out to be 5.66 µM in the series with Blood, 0.051 µM in series [1] and 0.186 µM in series [2].
For the molecule `CC(=O)N1c2ccccc2C[C@H]1COc1ccc2c(c1)c(Cc1ccccc1)c(CC(C)(C)C(=O)O)n2Cc1ccc(Cl)cc1`, the inhibition at 10 µM on CYP2C9 and against CYP3A4 was > 80% in each case. In addition, the IC50 came to 0.428 µM with Blood, 0.0015 µM in series [1] and 0.0152 µM in series [2].
Turning to `CC(=O)N1c2ccccc2C[C@H]1COc1ccc2c(c1)c(CC(C)C)c(CC(C)(C)C(=O)O)n2Cc1ccc(Cl)cc1`, the inhibition at 10 µM at CYP2C9 and against CYP3A4 was > 80% in each case. Also, the half-maximal inhibitory concentration (IC50) was determined as 0.2 µM in the series on Blood, 0.0005 µM in series [1] and 0.035 µM in series [2].
Consider `CC(=O)N1c2ccccc2C[C@H]1COc1ccc2c(c1)c(C(=O)C(C)C)c(CC(C)(C)C(=O)O)n2Cc1ccc(Cl)cc1`, for which the half-maximal inhibitory concentration (IC50) with Blood came out at 4.9 µM; in series [1] it was 0.0206 µM; in series [2], 0.0206 µM.
As for `CC(=O)N1c2ccccc2C[C@H]1COc1ccc2c(c1)c(CCC(C)(C)C)c(CC(C)(C)C(=O)O)n2Cc1ccc(Cl)cc1`, the inhibition at 10 µM against CYP2C9 and against CYP3A4 was > 80% each time. The concentration for half-maximal inhibition (IC50) in the series on Blood came out at 0.405 µM; in series [1] it was 0.0042 µM; in series [2], 0.0047 µM.
Regarding `CC(C)(C)Sc1c(CC(C)(C)C(=O)O)n(Cc2ccc(Cl)cc2)c2ccc(OC[C@@H]3CCCN3C(=O)c3ccccc3)cc12`, the figures for the 50% inhibitory concentration (IC50) (in the series on Blood; in series [1]; in series [2]) were 22.3 µM, 0.11 µM and 1.34 µM, respectively.
Turning to `CC(C)(C)OC(=O)N1c2ccccc2C[C@H]1COc1ccc2c(c1)c(SC(C)(C)C)c(CC(C)(C)C(=O)O)n2Cc1ccc(Cl)cc1`, the IC50 is 0.106 µM in series [1] and 1.1 µM in series [2].
With `CC(=O)N1c2ccccc2C[C@H]1COc1ccc2c(c1)c([S+]([O-])C(C)(C)C)c(CC(C)(C)C(=O)O)n2Cc1ccc(Cl)cc1` (some centres undefined), the values for the half-inhibitory concentration (IC50) (in the series on Blood; in series [1]; in series [2]) were 23.2 µM, 0.335 µM and 0.074 µM, respectively.
For the molecule `CC(C)(C)Sc1c(CC(C)(C)C(=O)O)n(Cc2ccc(Cl)cc2)c2ccc(OC[C@@H]3CCCN3)cc12`, the 50% inhibitory concentration (IC50) in series [1] is 2.78 µM; in series [2], > 10 µM.
For the molecule `CC(=O)N1c2ccccc2C[C@H]1COc1ccc2c(c1)c(C(=O)C(C)(C)C)c(CC(C)(C)C(=O)O)n2Cc1ccc(Cl)cc1`, the figures for the IC50 (in the series on Blood; in series [1]; in series [2]) were 0.521 µM, 0.0013 µM and 0.019 µM, respectively.
Take `CC(C)(C)Sc1c(CC(C)(C)C(=O)O)n(Cc2ccc(Cl)cc2)c2ccc(OCC(N)=O)cc12`: the IC50 in the series on Blood is 2.14 µM; in series [1], 0.028 µM; in series [2] it was 0.038 µM.
Turning to `CC(C)(C)OC(=O)N1CCC[C@H]1COc1ccc2c(c1)c(SC(C)(C)C)c(CC(C)(C)C(=O)O)n2Cc1ccc(Cl)cc1`, the IC50 in the series with Blood is 17.2 µM; in series [1], 0.029 µM; in series [2], 1.11 µM.
For `CC(=O)N1c2ccccc2C[C@H]1COc1ccc2c(c1)c(SC(C)(C)C)c(CC(C)(C)C(=O)O)n2Cc1ccc(-c2ccc(F)cn2)cc1` the same measures were 0.235 µM, 0.0005 µM and 0.0017 µM.
As to `COc1nc(-c2ccc(Cn3c(CC(C)(C)C(=O)O)c(SC(C)(C)C)c4cc(OC[C@@H]5Cc6ccccc6N5C(C)=O)ccc43)cc2)cs1`, the 50% inhibitory concentration (IC50) came out at 0.573 µM in the series on Blood, 0.0006 µM in series [1] and 0.0025 µM in series [2].
Turning to `CCC(=O)N1CCC[C@H]1COc1ccc2c(c1)c(SC(C)(C)C)c(CC(C)(C)C(=O)O)n2Cc1ccc(Cl)cc1`, the half-maximal inhibitory concentration (IC50) was determined as 0.307 µM in the series on Blood, 0.0015 µM in series [1] and 0.004 µM in series [2].
As for `CC(C)(C)OC(=O)N1CCC[C@@H]1COc1ccc2c(c1)c(SC(C)(C)C)c(CC(C)(C)C(=O)O)n2Cc1ccc(Cl)cc1`, the concentration for half-maximal inhibition (IC50) was 67.8 µM with Blood, 0.193 µM in series [1] and 1.81 µM in series [2].
For `COc1ccc(-c2ccc(Cn3c(CC(C)(C)C(=O)O)c(SC(C)(C)C)c4cc(OC[C@@H]5Cc6ccccc6N5C(C)=O)ccc43)cc2)cn1` the same measures were 0.276 µM, 0.0018 µM and 0.0093 µM.
The corresponding values for `CC(=O)N1c2ccccc2C[C@H]1COc1ccc2c(c1)c(C(=O)c1ccccc1)c(CC(C)(C)C(=O)O)n2Cc1ccc(Cl)cc1` are 63.1 µM, 0.263 µM and > 10 µM.
